Experimental findings from ChEMBL document CHEMBL1127474, “Synthesis and antifungal activity of novel cationic pneumocandin B(o) derivatives” (J Med Chem, 1994) are described below.

Holding throughout (type): functional
One assay concerns Kluyveromyces marxianus. The assay is described as follows: In vitro minimum fungicidal concentration (MFC) against Candida pseudotropicalis (MY 2099). The essentials: (§1)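 Whole-cell broth microdilution assay against reference and clinical Candida isolates; the MFC is the median of at least four duplicate determinations.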
In assay [1] the test system is Candida albicans. In words: In vitro minimum fungicidal concentration (MFC) against Candida albicans (MY 1208). As to conditions: in the assay text read “MY 1028” for “MY 1208”. The essentials:
as §1

In assay [2] the test system is Mus musculus. The assay is described as follows: In vivo minimum dose administered intraperitoneally b.i.d. which decreases Candida albicans (MY 1055) colony forming units by 99.9% in target organ kidney assay. The essentials: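 Target organ kidney assay in congenitally immunodeficient DBA/2 mice infected with C. albicans MY1055 and dosed ip twice daily. Kidney CFU/g is compared with untreated controls, and ED99.9 is the lowest dose giving a 99.9% reduction.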

For a further assay, the system named is Candida parapsilosis. In words: In vitro minimum fungicidal concentration (MFC) against Candida parapsilosis (MY 1010). Particulars: Lodderomyces parapsilosis. An outline of the steps:
as §1

The subject of assay [3] is Mus musculus. In words: In vivo dose administered ip bid on days 0-4 which increases the 28-day survival rate of Aspergillus fumigatus by 50%. As to conditions: 672 h. The essentials: (§2)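 DBA/2 mice with disseminated A. fumigatus (MF5668) infection; compound given ip twice daily on days 0–4. Survival followed for 28 days; ED50 taken as the dose that raises the 28-day survival rate by 50%.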

The test system of assay [4] is Candida albicans. In words: In vitro minimum fungicidal concentration (MFC) against Candida albicans (MY 1055). The essentials: as §1
For the next assay, the system named is Rattus norvegicus. In words: In vivo minimum dose administered subcutaneously b.i.d. which decreases the lung cyst count by 90% using PCP model in dexamethasone-immunosuppressed rats. An outline of the steps:
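Acute Pneumocystis carinii pneumonia model in dexamethasone-immunosuppressed Sprague-Dawley rats dosed sc twice daily for 4 days. Lung cyst counts are compared with untreated controls, and ED90 is the lowest dose giving a 90% reduction.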

For assay [5], the system named is Candida albicans. The assay is described as follows: In vitro concentration causing 50% inhibition of beta-(1,3)-D-glucan synthesis in a Candida albicans (MY 1208) membrane assay.
The test system of the next assay is Candida tropicalis. In words: In vitro minimum fungicidal concentration (MFC) against Candida tropicalis (MY 1012). An outline of the steps: as §1
Assay [6] concerns Mus musculus. The assay is described as follows: In vivo dose administered intraperitoneally bid on days 0-4 which increases the 28-day survival rate of Aspergillus fumigatus by 50%. Particulars: ip, 672 h. An outline of the steps: as §2

≈ marks a conversion by molar mass, not a printed value. *1 amine or outer side, *2 acyl side, *3 side chain or, on linkers, in order; H or OH if unused. Where a SMILES comes first, the peptide text is derived from it. Bridges are numbered along the chain shown (N, C = ends). [ ]: non-standard residue; d: D form. The star is where a group is joined. Orn(4R-OH,5R-OH) = O=C([C@H](C[C@@H](O)[C@@H](O)N[*:3])N[*:1])[*:2]; hTyr(3S-OH,4S-OH) = N[C@H](C(=O)O)[C@H](O)[C@@H](O)c1ccc(O)cc1; Gln(3R-OH) = NC(=O)C[C@@H](O)[C@H](N)C(=O)O; Orn(3R-OH) = NCC[C@@H](O)[C@H](N)C(=O)O; Pro(3S-OH) = O=C(O)[C@H]1NCC[C@@H]1O; Hyp = O=C(O)[C@@H]1C[C@@H](O)CN1; X1 = CCC(C)CC(C)CCCCCCCCC(=O)*

Consider `CCC(C)CC(C)CCCCCCCCC(=O)N[C@H]1C[C@@H](O)[C@@H](OCCN)NC(=O)[C@@H]2[C@@H](O)CCN2C(=O)[C@H]([C@H](O)CCN)NC(=O)[C@H]([C@H](O)[C@@H](O)c2ccc(O)cc2)NC(=O)[C@@H]2C[C@@H](O)CN2C(=O)[C@H]([C@@H](C)O)NC1=O` (stereo not given in full), for which the MFC – broadly, the smallest concentration meeting the test's criterion for killing the fungus – against Kluyveromyces marxianus is < 0.06 µg/mL; in the assay with Candida albicans [1] it was < 0.06 µg/mL; against Candida parapsilosis, 0.125 µg/mL (≈ 0.114 µM); in the assay with Candida albicans [4], 0.125 µg/mL (≈ 0.114 µM); against Candida tropicalis, < 0.06 µg/mL. Also, the ED99.9 with Mus musculus [2] worked out at 0.09 mg/kg. It took a dose of 0.03 mg/kg to reach the 50% effect level with Mus musculus [3] (ED50). In the assay with Rattus norvegicus, this compound registered an ED90 of 0.019 mg/kg. For the same compound, the 50% inhibitory concentration (IC50) – broadly, the point on the concentration scale where inhibition reaches its midpoint – in the assay with Candida albicans [5] is 1 nM.
For `CCC(C)CC(C)CCCCCCCCC(=O)N[C@H]1C[C@@H](O)[C@@H](OCCN)NC(=O)[C@@H]2[C@@H](O)CCN2C(=O)[C@H]([C@H](O)CC(N)=O)NC(=O)[C@H]([C@H](O)[C@@H](O)c2ccc(O)cc2)NC(=O)[C@@H]2C[C@@H](O)CN2C(=O)[C@H]([C@@H](C)O)NC1=O` (stereo not given in full), the MFC against Kluyveromyces marxianus stood at 1 µg/mL (≈ 0.902 µM); with Candida albicans [1], 0.125 µg/mL (≈ 0.113 µM); with Candida parapsilosis it was 1 µg/mL (≈ 0.902 µM); with Candida albicans [4], 0.125 µg/mL (≈ 0.113 µM); in the assay on Candida tropicalis, 0.25 µg/mL (≈ 0.226 µM). This compound also yielded an ED99.9 in the assay on Mus musculus [2] of 0.78 mg/kg. In addition, in the assay on Mus musculus [3], it took a dose of 0.06 mg/kg to reach the 50% effect level (ED50). In addition, the ED90 with Rattus norvegicus is 0.037 mg/kg. Also, in the assay with Candida albicans [5], the IC50 turned out to be 11 nM.
As for `CCC(C)CC(C)CCCCCCCCC(=O)N[C@H]1C[C@@H](O)[C@@H](O)NC(=O)[C@@H]2[C@@H](O)CCN2C(=O)[C@H]([C@H](O)CC(N)=O)NC(=O)[C@H]([C@H](O)[C@@H](O)c2ccc(O)cc2)NC(=O)[C@@H]2C[C@@H](O)CN2C(=O)[C@H]([C@@H](C)O)NC1=O` (stereo partly drawn) (X1-[Orn(4R-OH,5R-OH)]T[Hyp][hTyr(3S-OH,4S-OH)][Gln(3R-OH)][Pro(3S-OH)]; lactam 1-C), the MFC in the assay with Kluyveromyces marxianus was determined as 1 µg/mL (≈ 0.939 µM); in the assay with Candida albicans [1] it was 0.25 µg/mL (≈ 0.235 µM); in the assay with Candida parapsilosis, 2 µg/mL (≈ 1.88 µM); against Candida albicans [4] it was 0.5 µg/mL (≈ 0.469 µM); in the assay on Candida tropicalis it was 0.125 µg/mL (≈ 0.117 µM). Moreover, the ED50 (usually the dose at which the effect has come halfway, by size or by number of responders) in the assay with Mus musculus [6] was > 20 mg/kg. Moreover, the ED99.9 in the assay on Mus musculus [2] came out at 6 mg/kg. The ED90 in the assay on Rattus norvegicus was 0.15 mg/kg.
As to `CCC(C)CC(C)CCCCCCCCC(=O)N[C@H]1C[C@@H](O)[C@@H](O)NC(=O)[C@@H]2[C@@H](O)CCN2C(=O)[C@H]([C@H](O)CCN)NC(=O)[C@H]([C@H](O)[C@@H](O)c2ccc(O)cc2)NC(=O)[C@@H]2C[C@@H](O)CN2C(=O)[C@H]([C@@H](C)O)NC1=O` (stereo partly drawn) (X1-[Orn(4R-OH,5R-OH)]T[Hyp][hTyr(3S-OH,4S-OH)][Orn(3R-OH)][Pro(3S-OH)]; lactam 1-C), the MFC in the assay on Kluyveromyces marxianus was 0.125 µg/mL (≈ 0.119 µM); against Candida albicans [1], < 0.06 µg/mL; against Candida parapsilosis, 0.125 µg/mL (≈ 0.119 µM); with Candida albicans [4], < 0.06 µg/mL; with Candida tropicalis, < 0.06 µg/mL. Further, the ED99.9 in the assay on Mus musculus [2] stood at 0.375 mg/kg. Also, in the assay on Mus musculus [3], the ED50 is > 20 mg/kg. This compound also registered an ED90 with Rattus norvegicus of 0.037 mg/kg. In the assay on Candida albicans [5], it took 10 nM to reach half-maximal inhibition (IC50).
